Data set [1] has as its target T1, Glucagon-like peptide 1 receptor (Rattus norvegicus) (UniProt P32301).
T1 sequence (whole entry): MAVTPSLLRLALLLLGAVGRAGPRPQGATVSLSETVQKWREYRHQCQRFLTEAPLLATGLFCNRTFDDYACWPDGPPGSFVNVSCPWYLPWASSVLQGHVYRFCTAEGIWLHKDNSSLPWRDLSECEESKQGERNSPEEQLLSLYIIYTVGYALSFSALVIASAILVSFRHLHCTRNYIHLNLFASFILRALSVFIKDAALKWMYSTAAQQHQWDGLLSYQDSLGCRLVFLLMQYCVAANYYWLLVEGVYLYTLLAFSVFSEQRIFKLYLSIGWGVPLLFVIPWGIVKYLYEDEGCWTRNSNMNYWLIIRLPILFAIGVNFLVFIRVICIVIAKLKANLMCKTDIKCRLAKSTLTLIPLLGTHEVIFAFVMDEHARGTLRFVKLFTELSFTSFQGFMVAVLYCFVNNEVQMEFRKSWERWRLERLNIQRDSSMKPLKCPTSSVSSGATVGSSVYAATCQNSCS
Kind of data set: Positive allosteric modulator activity at GLP-1R in rat INS1 beta-cells assessed potentiation of GLP-1(7-36)NH2 induced insulin secretion at 1 uM incubated for 30 mins in presence of 15 mM of glucose by ELISA. It counts as cell-based. Particulars: filed as positive allosteric modulator. The method, boiled down:
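Rat INS-1 cells held in glucose-free medium for 1.5 h (100,000 cells/well). […] Medium was centrifuged at 4 °C and secreted insulin measured by ELISA.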
(An ELISA detects its analyte on a solid surface through an enzyme-linked reagent.)

Data set [2] can be described thus: Toxicity in Wistar rat assessed anxiety like behavior at 0.5 to 1 mg/kg, ip measured after 30 mins by elevated plus-maze analysis. Particulars: in vivo, 0.5 h, dose 0.5-1 mg/kg. Format: organism-based. An outline of the steps:
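Male Wistar rats, naive to the maze, were handled for 7 days. Compound at 0.5 or 1 mg/kg ip in saline/DMSO (0.2%). 30 min after dosing, each rat was placed in the maze centre facing an open arm, and open-arm entries and % time in open arms were scored over 5 min. No retesting; 8 animals.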

The target of data set [3] is T2, Glucagon-like peptide 1 receptor (Rattus norvegicus, UniProt P32301).
T2 sequence (P32301 whole entry): T1 sequence (whole entry)
Kind of data set: Positive allosteric modulator activity at GLP-1R in rat INS1 beta-cells assessed potentiation of GLP-1(7-36)NH2 induced insulin secretion incubated for 30 mins in presence of high glucose condition by ELISA. It counts as cell-based.

Data set [4] in a line: Toxicity in Wistar rat assessed hypolocomotion at 0.5 to 1 mg/kg, ip measured after 30 mins by elevated plus-maze analysis. Particulars: in vivo, 0.5 h.
The nature of data set [5]: Effective permeability of compound in PBS buffer at pH 7.4 at 50 to 100 uM after 5 hrs by PAMPA. Format: ADME. To be noted: pH 7.4, 5 h, dose 50-100 µM.

Activity calls are given as the source filed them. The rule behind the calls is not given here.

As to `FC(F)(F)c1ccc(-c2noc(CN3CCCCC3CCc3ccccn3)n2)cc1` (stereo unspecified), the outcome in data set [1] was Active.
With `FC(F)(F)c1ccc(-c2noc(CN3CCCC(CN4CCOCC4)C3)n2)cc1` (stereo unspecified), the Activity result in data set [2] and in data set [4] was “Non-Toxic” in each case. Also, in data set [3], the EC50 (as a rule, the midpoint of the concentration-response curve) is 8 pM. Moreover, the Peff entry in data set [5] was “Active”.
For the molecule `NC(=O)C1CCN(Cc2nc(-c3ccc(C(F)(F)F)cc3)no2)CC1`, the result in data set [1] was Active.

(Values after ChEMBL document CHEMBL5154825, “Discovery of V-0219: A Small-Molecule Positive Allosteric Modulator of the Glucagon-Like Peptide-1 Receptor toward Oral Treatment for "Diabesity"” (J Med Chem, 2022).)
